The source of these data is ChEMBL document CHEMBL4393735, “Molecular modelling, synthesis, and biological evaluations of a 3,5-disubstituted isoxazole fatty acid analogue as a PPARα-selective agonist” (Bioorg Med Chem, 2019).

Activity calls are given as the source filed them.

What all share (assay type): cell-based
For series [1], the target named is T1, Retinoic acid receptor RXR-alpha (Homo sapiens) (UniProt P19793).
T1 sequence (whole entry): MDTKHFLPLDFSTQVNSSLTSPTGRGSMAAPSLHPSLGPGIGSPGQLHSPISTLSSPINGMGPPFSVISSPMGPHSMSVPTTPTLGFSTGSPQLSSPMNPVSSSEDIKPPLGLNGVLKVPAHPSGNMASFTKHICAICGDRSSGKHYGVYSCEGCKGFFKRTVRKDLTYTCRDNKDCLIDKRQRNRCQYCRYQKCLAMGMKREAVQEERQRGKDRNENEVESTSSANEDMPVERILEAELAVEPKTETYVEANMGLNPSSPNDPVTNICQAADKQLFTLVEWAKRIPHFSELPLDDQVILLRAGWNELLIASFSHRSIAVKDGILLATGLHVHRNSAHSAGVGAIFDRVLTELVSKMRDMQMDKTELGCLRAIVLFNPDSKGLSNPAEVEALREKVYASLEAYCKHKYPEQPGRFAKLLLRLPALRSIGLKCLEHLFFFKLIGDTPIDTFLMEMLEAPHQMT
The experiment in a line: Agonist activity at full length human FLAG-tagged GAL4-DBD fused RXRalpha LBD (202 to 462 residues) expressed in COS1 cells at 25 to 50 uM measured after 18 hrs by dual luciferase reporter gene assay. An outline of the steps:
(§1)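 COS-1 cells were transfected using Lipofectamine 2000 with GAL4-DBD–human NR-LBD plasmid, a 5×UAS-SV40 firefly luciferase reporter and pRL-CMV. After 6 h, cells were treated with 0, 25 or 50 μM in 0.1% DMSO (final) for 18 h. Firefly signal was normalized to Renilla, then to DMSO control and GAL4-only. Three biological replicates in quadruplicate, mean ± SEM, two-way ANOVA with Bonferroni.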
Background: Reporter assays use an easily measured gene product as a stand-in for the process of interest.

The next series relates to COS-1. The experiment in a line: Cytotoxicity against African green monkey COS1 cells assessed as reduction in cell viability at 10^-4 M by LDH release assay. The note with it: chlorocebus aethiops, cos-1, 100 µM. Put shortly: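 COS-1 cells were treated across the same concentration series as the GAL4 dose-response runs. Cytotoxicity was measured as LDH released into medium (absorbance 492/750 nm) and by XTT viability assay (absorbance 450/690 nm). Results expressed relative to control.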
Background: LDH in the medium is a marker of cell lysis.

Series [2] concerns the target T2, Peroxisome proliferator-activated receptor alpha (Mus musculus) (UniProt P23204).
T2 sequence (whole entry): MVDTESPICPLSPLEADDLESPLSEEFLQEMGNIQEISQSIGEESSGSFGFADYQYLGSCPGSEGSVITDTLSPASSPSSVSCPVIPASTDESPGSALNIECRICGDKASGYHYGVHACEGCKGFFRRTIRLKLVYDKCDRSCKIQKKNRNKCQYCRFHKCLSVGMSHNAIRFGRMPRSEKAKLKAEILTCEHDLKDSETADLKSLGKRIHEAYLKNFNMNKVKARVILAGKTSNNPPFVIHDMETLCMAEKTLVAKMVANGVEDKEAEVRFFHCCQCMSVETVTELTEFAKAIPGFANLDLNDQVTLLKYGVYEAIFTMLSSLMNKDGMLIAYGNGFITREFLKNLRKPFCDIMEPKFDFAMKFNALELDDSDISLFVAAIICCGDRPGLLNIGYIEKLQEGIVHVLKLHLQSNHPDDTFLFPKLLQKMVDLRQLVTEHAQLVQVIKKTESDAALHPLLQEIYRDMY
The experiment in a line: Agonist activity at PPARalpha in C57BL/6N mouse primary hepatocytes assessed as SCD1 mRNA expression at 50 uM measured after 18 hrs by qRT-PCR analysis. An outline of the steps:
(§2)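 Treatment for 18 h at 50 μM (or 1 μM for the 1 μM agents), DMSO vehicle. Harvested for qPCR. mRNA normalized to TBP by the comparative threshold method, expressed relative to DMSO control. Two biological replicates run in duplicate, mean ± SEM. Primary hepatocytes came from male C57BL/6N mice aged 7–8 weeks, isolated by portal-vein perfusion and digestion, seeded on collagen I and used on day 2. HuH-7 cells were kept in DMEM with 10% FBS and ITS.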
In general terms: Quantitative PCR measures a nucleic acid by following its amplification.

The target of series [3] is T2, Peroxisome proliferator-activated receptor alpha (Mus musculus). The experiment in a line: Agonist activity at PPARalpha in C57BL/6N mouse primary hepatocytes assessed as SREBF1 mRNA expression at 50 uM measured after 18 hrs by qRT-PCR analysis. An outline of the steps: as §2
The target in series [4] is T3, Peroxisome proliferator-activated receptor gamma (Homo sapiens) (UniProt P37231).
T3 sequence (whole entry): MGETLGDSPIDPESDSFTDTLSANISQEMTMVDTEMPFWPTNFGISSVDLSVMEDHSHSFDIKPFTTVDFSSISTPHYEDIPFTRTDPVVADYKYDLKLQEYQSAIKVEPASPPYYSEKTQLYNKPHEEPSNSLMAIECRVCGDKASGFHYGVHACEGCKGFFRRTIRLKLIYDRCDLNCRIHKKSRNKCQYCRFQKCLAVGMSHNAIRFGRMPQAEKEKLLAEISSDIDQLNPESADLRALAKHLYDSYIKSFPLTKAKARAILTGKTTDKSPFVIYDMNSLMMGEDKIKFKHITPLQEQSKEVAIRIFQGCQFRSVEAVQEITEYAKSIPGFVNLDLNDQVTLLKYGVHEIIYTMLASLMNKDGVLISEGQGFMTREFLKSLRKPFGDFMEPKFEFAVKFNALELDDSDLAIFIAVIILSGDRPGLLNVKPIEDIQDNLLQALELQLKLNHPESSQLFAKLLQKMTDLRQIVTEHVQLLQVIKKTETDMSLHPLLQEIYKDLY
Kind of series: Agonist activity at full length human FLAG-taggedGAL4-DBD fused PPARgamma LBD (205 to 505 residues) expressed in COS1 cells at 25 to 50 uM measured after 18 hrs by dual luciferase reporter gene assay. Put shortly: as §1

For series [5], the target named is T4, Peroxisome proliferator-activated receptor alpha (Homo sapiens) (UniProt Q07869).
T4 sequence (whole entry): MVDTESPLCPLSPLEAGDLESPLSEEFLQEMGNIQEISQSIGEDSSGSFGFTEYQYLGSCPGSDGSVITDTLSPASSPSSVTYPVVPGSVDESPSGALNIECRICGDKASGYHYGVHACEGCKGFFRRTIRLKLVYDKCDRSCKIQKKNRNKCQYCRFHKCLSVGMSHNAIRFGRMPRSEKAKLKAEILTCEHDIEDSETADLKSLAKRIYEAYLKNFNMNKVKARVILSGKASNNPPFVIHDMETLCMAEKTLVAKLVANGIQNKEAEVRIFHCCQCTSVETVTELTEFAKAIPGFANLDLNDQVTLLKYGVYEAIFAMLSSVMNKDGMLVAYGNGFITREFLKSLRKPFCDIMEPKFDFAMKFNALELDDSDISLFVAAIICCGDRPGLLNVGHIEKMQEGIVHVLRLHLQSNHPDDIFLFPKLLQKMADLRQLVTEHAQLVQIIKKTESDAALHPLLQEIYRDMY
Kind of series: Agonist activity at full length human FLAG-tagged GAL4-DBD fused PPARalpha LBD (168 to 468 residues) expressed in COS1 cells at 25 to 50 uM measured after 18 hrs by dual luciferase reporter gene assay relative to pirinixic acid. An outline of the steps:
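COS-1 cells were transfected with GAL4-DBD–PPARα-LBD, a 5×UAS luciferase reporter and a Renilla control. After 6 h, cells were treated with 0, 25 or 50 μM test compound or pirinixic acid in 0.1% DMSO (final) for 18 h. Dual-luciferase read-out, firefly/Renilla ratio, normalized to DMSO control and GAL4.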

With `CCCCCCCc1cc(CCCCCC(=O)O)no1`, the result in series [1] and in series [4] was inactive. Moreover, the Activity result in the series on COS-1 was “Toxic”. The outcome in series [2] and in series [3] was Active. The molecule further registered a fold change (FC) in series [5] of 2.5.
